Test results reported in publication PMC4681442 (Angewandte Chemie (International ed. in English), 2015).

Key:
[1] = tested on: SKOV3 cells; experiment: Cell viability; assay type: cell-based; conditions: CDDP 6 μg/mL alone
[2] = tested on: PC-12 cells; conditions: cisplatin; cited from earlier work
[3] = tested on: HS-5 cells; experiment: Cytotoxicity to HS-5 cells; assay type: cell-based; conditions: cisplatin (Figure S16)
[4] = tested on: A2780 cells; experiment: Cell viability; assay type: cell-based; conditions: CDDP without adding D-1, 72 h
In short: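 MTT assay (mitochondrial reductase activity) in cisplatin-sensitive A2780 and cisplatin-resistant A2780cis cells. Cells were incubated 72 h with precursor alone, cisplatin alone, or both together. Viability was expressed relative to untreated control, with significance thresholds p≤0.001 and p≤0.0001.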

## [NH2][Pt]([NH2])([Cl])[Cl] [CDDP, cisplatin]
[1]; 72 h (Figure 2A)
  inhibition of SKOV3 cells: 48%
[1]; 72 h, control experiment with 3
  cell death of SKOV3 cells: about 40%
[2]
  inhibition of PC-12 cells: significantly inhibits
[3]
  inhibition of HS-5 cells: significantly inhibits
[4]
  cell viability of A2780: about 38%
